From PubChem
This is a sample that favours compounds with a hit; in the whole collection about 3.7% have one here.
TAAR1 antagonist: human TAAR1 antagonism | Q96RJ0 | CHO RD-HGA16 TAAR1, Fluo-8 calcium fluorescence, antagonist | inhibition, % at 3 µM | 1.5% of 360,000 active | AID 624466;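 active = inhibition above a per-plate cutoff, the mean inhibition of test compounds on that plate plus 3 SD, cut at about 49% in these data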;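 note: 0% = DMSO plus EC80 beta-PEA response and 100% = DMSO alone without agonist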
Target sequence (Q96RJ0 whole entry, looked up): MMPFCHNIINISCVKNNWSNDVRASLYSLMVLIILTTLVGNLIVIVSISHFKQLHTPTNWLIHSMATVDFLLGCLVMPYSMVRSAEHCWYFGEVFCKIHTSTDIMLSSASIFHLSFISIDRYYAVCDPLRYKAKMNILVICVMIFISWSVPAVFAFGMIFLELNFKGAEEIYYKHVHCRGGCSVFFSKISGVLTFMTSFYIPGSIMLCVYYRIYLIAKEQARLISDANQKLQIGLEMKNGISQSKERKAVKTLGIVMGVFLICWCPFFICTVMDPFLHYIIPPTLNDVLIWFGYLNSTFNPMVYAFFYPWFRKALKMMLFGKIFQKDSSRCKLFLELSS
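Material: CHO RD-HGA16 cells bearing hTAAR1; compound dosing: one-point dosing, 3 µM nominal final; schedule: dye loading 75 min at 37 °C, then 30 min room temperature; measured by: calcium fluorescence with Fluo-8; control set: vehicle and agonist controls; replication: n of 1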
core dimer inh: HCV core protein dimerization inhibition; TR-FRET GST/Flag-core106 dimerization, 1536-well; inhibition, % at 5 µM; 0.33% of 300,000 active;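 active = inhibition above the mean of all tested compounds plus 3 SD, set per screening campaign, cut at about 45% in these data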
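Assay system: GST-tagged and Flag-tagged HCV core protein residues 1-106 / Times: compound-protein-antibody incubation 4 h at 22.5 °C / Signal: time-resolved FRET, ex 340 nm, em 617 and 671 nm / Evaluation: % inhibition based on acceptor/donor emission ratio / Benchmarks: wells lacking GST-core106 and wells with excess unlabelled core106 / Repeats: singlicate, one well per compound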
NS3 helicase inh: inhibitors of Hepatitis C virus NS3 helicase. inhibition, % at 10.9 µM. NS3 helicase DNA unwinding, Cy5 molecular beacon fluorescence. 0.56% of 290,000 active;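 active = inhibition above the mean of all tested compounds plus 3 SD, set per campaign, cut at about 35% in these data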;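 note: 0% = DMSO wells and 100% = thioflavine S control wells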
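test system = hepatitis C virus NS3 helicase domain fragment enzyme | reagent = annealed dual-labelled DNA beacon duplex, ATP-started | times = 1 h at 25 °C | detection = Cy5 fluorescence, 0 and 60 min reads | read-out basis = percent inhibition from t60/t0 fluorescence ratio | control set = DMSO and thioflavine S | replication = one well per compound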
TAAR1 ag: human TAAR1 agonism; Q96RJ0; CHO RD-HGA16 TAAR1, Fluo-8 calcium fluorescence; vehicle wells 0%, saturating PEA agonist 100%; activation, % at 3 µM; 0.99% of 360,000 active; AID 624467;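 active = activation above the mean activation of all test compounds in the run plus 3 SD, cut at about 38% in these data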
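Test system: RD-HGA16 (CHO) cells co-expressing Gα16 and hTAAR1 | Doses: Single dose, 3 µM | Schedule: 17-24 h seeding, 75 min 37 °C dye, 30 min RT | Evaluation: % activation from peak over basal fluorescence ratio, DMSO-to-PEA scaled | Technique: Kinetic Fluo-8 calcium fluorescence | Benchmarks: Low control DMSO, high control PEA (EC100)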
rCAG RNA binder: binds r(CAG) RNA repeats. r(CAG) RNA repeat, TO-PRO-1 dye displacement fluorescence. inhibition, % at 3 µM. 1.3% of 370,000 active. AID 651821;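 active = inhibition above the plate cutoff, the mean of all test compounds on that plate plus 3 SD, cut at about 35% in these data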;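 note: 0% = DMSO alone and 100% = 100 µM mitoxantrone as full dye displacement; higher means more dye released from RNA so lower well fluorescence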
The depositor's hits bear a star; nt = no result given.

SMILES	TAAR1 antagonist	core dimer inh	NS3 helicase inh	TAAR1 ag	rCAG RNA binder
CCCc1ccc(C(C)NC(=S)NCc2ccc(F)cc2)cc1 (stereo not drawn)	70*	2	-8	58*	-4
COC(=O)C1CCN(C(=O)C2CC(=O)N(c3ccc(OC)cc3)C2c2ccc(OC)cc2)CC1 (stereo not drawn)	nt	nt	nt	nt	6
Cc1cc(C)c(NC(=O)CN(C)CC(=O)Nc2cccc(S(=O)(=O)N(C)c3ccccc3)c2)c(C)c1	89*	nt	nt	44*	6
COc1cccc(C(c2c(O)nc(SC)n(C)c2=O)c2c(O)nc(SC)n(C)c2=O)c1	15	-8	0	14	3
N#CCC[C@H]1CC[C@]2(CCCN(C(=O)C3CCCC3)C2)O1	nt	nt	nt	nt	1
CC(NS(=O)(=O)c1ccc(OCC(=O)Nc2cccc([N+](=O)[O-])c2)cc1)c1ccccc1 (stereo not drawn)	60*	-3	-12	15	6
CC(C)N1CCCCC(NC(=O)c2cccc(C(F)(F)F)c2)C1=O (stereo not drawn)	nt	nt	nt	nt	-1
O=C1N[C@@H](c2ccccc2)COC(=O)[C@@H](Cc2ccc(F)cc2)C/C=C\C[C@@H]1CC(=O)N(CCO)Cc1ccccc1	77*	nt	nt	39*	-4
O=C(Nc1ccncc1)Nc1ccc(F)c(Cl)c1	19	1	-6	49*	7
COc1ccc(CCn2c(-c3ccccc3)nc3c(c(=O)c4ccccc4n3C)c2=O)cc1	-20	6	21	-1	0
CC(=O)N(C)c1ccc(NC(=O)Nc2ccc(C)c(C)c2)cc1	58*	2	5	34	5
CC(=O)c1cccc(NC(=O)Nc2cccs2)c1	28	-5	1	42*	8
Cc1nn(-c2ccccc2)nc1C(=O)Nc1cccc(C(=O)NC2CC2)c1	60*	nt	nt	11	3
CC1Sc2ccc(S(=O)(=O)CCC(=O)N3CCN(c4cccc(Cl)c4)CC3)cc2NC1=O (stereo not drawn)	50*	4	-1	10	0
O=C(O)c1ccccc1NS(=O)(=O)c1cccc(C(F)(F)F)c1	6	-1	23	16	15
CCOc1cc(/C=C2\C(=N)N3N=C(C)SC3=NC2=O)ccc1OCCOc1cccc(OC)c1	37	18	4	1	20
Cc1c(C(=O)NCC2COc3ccccc3O2)oc2ccc(S(=O)(=O)N3CCOCC3)cc12 (stereo not drawn)	58*	-2	-5	33	3
Cc1ccc(S(=O)(=O)Nc2nc3ccccc3nc2Nc2cccc(S(=O)(=O)N3CCCC3)c2)cc1	9	22	14	0	21
CCN(CC)S(=O)(=O)c1ccc(Nc2ccc(-c3ccc4c(c3)OCCO4)nn2)cc1	35	8	2	28	9
CC1(C)C(=O)Nc2ccccc2N1C(=O)COc1ccc(S(=O)(=O)N2CCOCC2)cc1Cl	10	65*	-1	10	4
CCNC(=O)OCCN1C(=O)CCC12CCC(c1ccc(Cl)cc1)CC2 (stereo not drawn)	nt	nt	nt	nt	-1
COc1ccccc1NC(=O)CSc1nn2c(=O)c(C)nnc2s1	-9	-5	3	0	-1
COc1ccc(CC(N)c2csc(NC(=O)c3ccccc3)n2)cc1 (stereo not drawn)	13	nt	nt	15	13
COc1ccc(/C=C(/CC(=O)NCc2ccc(Cl)cc2)c2nc3ccccc3s2)cc1	-24	31	2	7	17
Cc1cccc(NC(=S)/N=C(\N)Nc2nc(C)c3ccc(C)cc3n2)c1	16	48*	11	7	28
SMILES	TAAR1 antagonist	core dimer inh	NS3 helicase inh	TAAR1 ag	rCAG RNA binder
COc1cc2c(cc1OC)-c1nnnn1C(C)(C)C2	13	-4	-1	4	-3
CCCCCCCCN1C(=O)[C@@H](CC(=O)NCc2ccc(C)o2)C[C@@]2(C(=O)OC)C1=C[C@H](C(C)C)O[C@@H]2C1CC1	nt	nt	nt	nt	2
C=CCN(CC=C)S(=O)(=O)c1ccc(NC(=S)NC(=O)/C=C/c2cccc3ccccc23)cc1	1	56*	5	2	7
Cn1c(N2CCN(C(c3ccccc3)c3ccccc3)CC2)nc2ccccc21	50*	16	-12	1	-7
Clc1ccc(Cn2ncc3c(N4CCCCC4)ncnc32)c(Cl)c1	78*	3	-10	36	-1
O=C(NC(=S)NNC(=O)[C@H]1C[C@@H]1c1ccccc1)c1ccc(F)cc1	63*	-3	3	41*	2
Cc1ccccc1OCC(=O)Nc1ccc(N2CCN(C)CC2)c(Cl)c1	7	-17	-37	39*	-4
COc1ccc(N(CC(=O)N2CCc3ccccc3C2)S(C)(=O)=O)cc1	2	1	6	42*	-2
CCN=C(NCC)SC1CC(=O)N(c2ccccc2)C1=O (stereo not drawn)	51*	4	-13	26	6
CCn1c2ccccc2c2cc(NC(=O)COC(=O)c3cccc(OC)c3)ccc21	nt	nt	nt	nt	5
COc1cc(/C=C2\COC/C(=C\c3cc(OC)c(OC)c(OC)c3)C2=O)cc(OC)c1OC	53*	nt	-1	6	0
CCOC(=O)c1ccccc1NC(=O)COC(=O)C1CCN(S(=O)(=O)c2ccccc2C(=O)OC)CC1	49*	3	nt	11	4
CCN1CCC(O)(/C=C/c2ccc(C(C)C)cc2)C(C(=O)/C=C/c2ccc(C(C)C)cc2)C1 (stereo not drawn)	24	nt	nt	40*	-1
CCn1c(SCC(=O)NN=Cc2cccc(OCc3ccccc3)c2)nnc1-c1ccc(OC)c(OC)c1	nt	nt	nt	nt	5
Cc1cc(/C=C2/C(=O)NN(c3ccccc3)C2=O)c(C)n1-c1ccc(O)cc1	-10	-12	2	7	28
CC12CCC(=O)C=C1CCC1C2CCC2(C)C(c3csc(N)n3)CCC12 (stereo not drawn)	51*	nt	nt	23	6
Fc1ccc(N2CCN(C(c3cccs3)c3nnnn3CCc3ccccc3)CC2)cc1 (stereo not drawn)	6	21	-3	3	-1
O=C(Nc1ccc(C(O)(C(F)(F)F)C(F)(F)F)cc1)c1ccc(Cl)c([N+](=O)[O-])c1	57*	4	-10	6	10
C=C(NC(=O)C(=C)NC(=O)c1csc(C2=NC3c4csc(n4)C4NC(=O)c5csc(n5)C([C@@](C)(O)C(C)O)NC(=O)C5CSC(=N5)/C(=C\C)NC(=O)C(C(C)O)NC(=O)c5csc(n5)[C@]3(CC2)NC(=O)C(C)NC(=O)C(=C)NC(=O)C(C)NC(=O)C(C(C)CC)NC2C=Cc3c(C(C)O)cc(nc3C2O)C(=O)OC4C)n1)C(N)=O (stereo partly drawn)	nt	70*	nt	nt	nt
CCCCNc1c(-c2ccc(-c3ccc(OC)cc3)c(OC)c2)nc2ccccn12	72*	nt	nt	7	3
CC1(c2nnnn2Cc2ccccc2)CCCC(=O)N1Cc1cccs1 (stereo not drawn)	nt	nt	nt	nt	1
O=C(Oc1cccc(Nc2ncnc3ccccc23)c1)c1cccnc1	31	13	-9	11	-2
O=C(CN1C(=O)C2C3C=CC(C3)C2C1=O)NCCC1=CCCCC1 (stereo not drawn)	-14	-1	-1	1	-3
N#Cc1cccc(NC(=O)CSc2n[nH]c(=O)[nH]c2=O)c1	-16	0	10	5	2
NS(=O)(=O)c1ccc(CCn2c(=S)[nH]c3ccccc3c2=O)cc1	61*	-7	2	38*	5
CCOC(=O)c1sc(NC(C)=O)nc1C	1	-2	13	11	1
